Key:
[1] = system: Mus musculus; experiment: Hypnotic activity in Swiss albino mouse assessed as righting reflex at 3 mmol/kg, ip; type: ADME, organism-based; details: in vivo
[2] = system: Mus musculus; experiment: Anticonvulsant activity in Swiss albino mouse assessed as protection against pentylenetetrazole-induced convulsion at 1.5 mmol/kg, ip treated after 30 mins of pentylenetetrazole measured for 30 mins; type: functional
[3] = system: Mus musculus; experiment: Neurotoxicity in Swiss albino mouse assessed as effect on motor activity at 1.5 mmol/kg, ip after 30 mins; type: toxicity, organism-based; details: in vivo, 0.5 h
Procedure, shortened: (§1)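 Motor activity measured with an activity meter at 0 and 30 min after i.p. dosing, zero time taken as 100%.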

[4] = system: Mus musculus; experiment: Anticonvulsant activity in Swiss albino mouse assessed as protection against maximal electroshock-induced convulsion at 0.75 mmol/kg, ip […]; type: functional
Procedure, shortened: (§2)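 Test agent given i.p. to mice; 30 min later electric shock applied through the ears, animals released immediately to observe maximal seizure; percentage protected recorded (10 animals per dose in dose-response runs).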

[5] = system: Mus musculus; experiment: Neurotoxicity in Swiss albino mouse assessed as inability to climb up backwards in a glass tube within 30 seconds at 3 mmol/kg, ip measured after 15 and 25 mins by Chimney test; type: toxicity, organism-based; details: in vivo
Procedure, shortened: (§3)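 Chimney test: 15 and 25 min after i.p. dosing (3.0, 1.5, 0.75, 0.375 mmol/kg), inability of mice to climb backwards up a glass tube 25 cm long, 3 cm inner diameter, within 30 s recorded as neurological deficit.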

[6] = system: Mus musculus; experiment: Anticonvulsant activity in Swiss albino mouse assessed as protection against pentylenetetrazole-induced convulsion at 0.75 mmol/kg, ip treated after 30 mins of pentylenetetrazole measured for 30 mins; type: functional
[7] = system: Mus musculus; experiment: Anticonvulsant activity in Swiss albino mouse assessed as protection against maximal electroshock-induced convulsion at 3.0 mmol/kg, ip […]; type: functional; procedure, shortened: as §2
[8] = Toxicity in ip dosed Swiss albino mouse assessed as sedative effect; type: organism-based; details: in vivo
[9] = system: Mus musculus; experiment: Anticonvulsant activity in Swiss albino mouse assessed as protection against pentylenetetrazole-induced convulsion at 3 mmol/kg, ip treated after 30 mins of pentylenetetrazole measured for 30 mins; type: functional
[10] = system: Mus musculus; experiment: Anticonvulsant activity in Swiss albino mouse assessed as protection against picrotoxin-induced convulsion at 1.5 mmol/kg, ip […] measured for 30 mins; type: functional
Procedure, shortened: (§4)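 Test compound given i.p.; 30 min later, picrotoxin 3.15 mg/kg s.c. was injected. Picrotoxin was freshly dissolved in 1 ml warmed 0.1 N HCl and made up with 0.9% NaCl. Each dose was tested in 10 animals and the percentage of mice protected from clonic convulsions was recorded.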

[11] = organism: Mus musculus; experiment: Protective index, ratio of TD50 for Swiss albino mouse to ED50 for anticonvulsant activity in Swiss albino mouse; type: functional
Procedure, shortened: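 TD50 (median sedative dose) divided by ED50 (median effective dose), from dose-response curves at 10 mice per dose; 95% confidence limits given.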

[12] = system: Mus musculus; experiment: Anticonvulsant activity in Swiss albino mouse assessed as protection against pentylenetetrazole-induced convulsion at 0.37 mmol/kg, ip treated 30 mins before pentylenetetrazole measured for 30 mins
[13] = system: Mus musculus; experiment: Neurotoxicity in Swiss albino mouse assessed as effect on motor activity at 0.75 mmol/kg, ip after 30 mins; type: toxicity, organism-based; details: in vivo, 0.5 h; procedure, shortened: as §1
[14] = system: Mus musculus; experiment: Anticonvulsant activity in Swiss albino mouse assessed as protection against bicuculline-induced convulsion at 1.5 mmol/kg, ip […] measured for 30 mins; type: functional
Procedure, shortened: (§5)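 Mice (6 per compound) dosed i.p.; 30 min later given bicuculline 1 mg/kg s.c. (freshly dissolved in 1 ml warmed 0.1 N HCl, made up with 0.9% NaCl), then observed 30 min; percentage anticonvulsion (animals protected) calculated. Dose-response runs used 10 animals per dose.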

[15] = system: Mus musculus; experiment: Anticonvulsant activity in ip dosed Swiss albino mouse assessed as protection against maximal electroshock-induced convulsion; type: functional; procedure, shortened: as §2
[16] = system: Mus musculus; experiment: Anticonvulsant activity in Swiss albino mouse assessed as protection against bicuculline-induced convulsion at 0.37 mmol/kg, ip […] measured for 30 mins; type: functional; procedure, shortened: as §5
[17] = system: Mus musculus; experiment: Hypnotic activity in Swiss albino mouse assessed as righting reflex at 0.75 mmol/kg, ip; type: ADME, organism-based; details: in vivo
[18] = system: Mus musculus; experiment: Neurotoxicity in Swiss albino mouse assessed as inability to climb up backwards in a glass tube within 30 seconds at 0.75 mmol/kg, ip measured after 15 and 25 mins by Chimney test; type: toxicity, organism-based; details: in vivo; procedure, shortened: as §3
[19] = system: Mus musculus; experiment: Neurotoxicity in Swiss albino mouse assessed as effect on motor activity at 3 mmol/kg, ip after 30 mins; type: toxicity, organism-based; details: in vivo, 0.5 h; procedure, shortened: as §1
[20] = system: Mus musculus; experiment: Neurotoxicity in Swiss albino mouse assessed as inability to climb up backwards in a glass tube within 30 seconds at 1.5 mmol/kg, ip measured after 15 and 25 mins by Chimney test; type: toxicity, organism-based; details: in vivo; procedure, shortened: as §3
[21] = Toxicity in Swiss albino mouse assessed as mortality at 3 mmol/kg, ip measured 7 to 11 mins before pentylenetetrazole challenge; type: organism-based; details: in vivo, read-out: Activity
Procedure, shortened: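 Compounds given i.p. at 3.0, 1.5, 0.75 and 0.375 mmol/kg to 6 mice per compound. Deaths occurring before the PTZ injection were recorded. PTZ (83 mg/kg s.c.) followed 30 min after compound dosing.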

[22] = system: Mus musculus; experiment: Neurotoxicity in Swiss albino mouse assessed as inability to climb up backwards in a glass tube within 30 seconds at 0.37 mmol/kg, ip measured after 15 and 25 mins by Chimney test; type: toxicity, organism-based; details: in vivo; procedure, shortened: as §3
[23] = system: Mus musculus; experiment: Hypnotic activity in Swiss albino mouse assessed as righting reflex at 1.5 mmol/kg, ip; type: ADME, organism-based; details: in vivo
[24] = Toxicity in Swiss albino mouse by Spearman-Karber method; type: organism-based; details: in vivo
Procedure, shortened: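 LD50 in mice was determined by the Spearman–Karber method, with doses chosen at equal logarithmic intervals. 95% confidence limits were reported.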

[25] = system: Mus musculus; experiment: Anticonvulsant activity in Swiss albino mouse assessed as protection against maximal electroshock-induced convulsion at 1.5 mmol/kg, ip […]; type: functional
Procedure, shortened: (§6)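 Test compound given i.p. to mice; 30 min later, electric shock was applied through the ears while the mice were hand-restrained. The mice were then released to observe the maximal seizure. Each dose was tested in 10 animals and the percentage protected was recorded.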

[26] = Therapeutic index, ratio of LD50 for Swiss albino mouse to ED50 for anticonvulsant activity in Swiss albino mouse; type: organism-based; details: in vivo, read-out: Ratio LD50/ED50
Procedure, shortened: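 TI was calculated as LD50/ED50. ED50 came from dose-response curves in 10 mice per dose. LD50 was determined by the Spearman–Karber method, with doses at equal logarithmic intervals.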

[27] = system: Mus musculus; experiment: Anticonvulsant activity in Swiss albino mouse assessed as protection against maximal electroshock-induced convulsion at 0.37 mmol/kg, ip […]; type: functional; procedure, shortened: as §6
[28] = system: Mus musculus; experiment: Anticonvulsant activity in Swiss albino mouse assessed as protection against picrotoxin-induced convulsion at 0.75 mmol/kg, ip […] measured for 30 mins; type: functional; procedure, shortened: as §4
[29] = system: Mus musculus; experiment: Anticonvulsant activity in Swiss albino mouse assessed as protection against bicuculline-induced convulsion at 0.75 mmol/kg, ip […] measured for 30 mins; type: functional; procedure, shortened: as §5
[30] = system: Mus musculus; experiment: Anticonvulsant activity in Swiss albino mouse assessed as protection against bicuculline-induced convulsion at 3.0 mmol/kg, ip […] measured for 30 mins; type: functional; procedure, shortened: as §5

`S=C1CCCN2C=C(Br)SC2=N1` gave an Activity [1] of 40%, an Activity [2] of 100% and an Activity [3] of 84%. The Activity [4] was 10%, the Activity [5] was 100% and the Activity [6] was 50%. The Activity [7] was 70%, the TD50 [8] was 398 mg/kg and the Activity [9] was 100%. The Activity [10] was 66%, the “Ratio TD50/ED50” value [11] was 1.58 and the Activity [12] was 25%. The Activity [13] was 52%, the Activity [14] was 50% and the ED50 [15] was 252 mg/kg. For the same compound, the Activity [16] was 0%, the Activity [17] was 0% and the Activity [18] was 0%. It also gave an Activity [19] of 92%, an Activity [20] of 25% and a mortality [21] of 0%. The Activity [22] was 0%, the Activity [23] was 14% and the LD50 [24] was 380 mg/kg. It also gave an Activity [25] of 40%, a selectivity ratio [26] of 1.51 and an Activity [27] of 0%. The Activity [28] was 20%, the Activity [29] was 10% and the Activity [30] was 100%.

Reference: ChEMBL document CHEMBL2146421, “Synthesis and anticonvulsant activity of some new thiazolo[3,2-a][1,3]diazepine, benzo[d]thiazolo[5,2-a][12,6]diazepine and benzo[d]oxazolo[5,2-a][12,6]diazepine analogues” (Eur J Med Chem, 2011)
